Common to all, as to type: cell-based
Series [1] concerns A549. As to the kind of experiment: Inhibition of Vesicular stomatitis virus envelope glycoprotein-mediated viral entry into human A549 cells after 48 hrs postinfection by luminometric analysis. In short, it runs like this: (§1)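 A549 cells seeded at 5 × 10⁴ per well; test compounds added 15 min before HIV-luc pseudovirions bearing the H5N1 HA (Qinghai or Viet Nam strain) or VSV-G envelope, then incubated. Pseudovirion supernatants were filtered and used directly for infection.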

The nature of series [2]: Inhibition of Influenza A virus (A/Viet Nam/1203/2004(H5N1)) hemagglutininin-mediated viral entry into human A549 cells after 48 hrs postinfection by luminometric analysis. In short, it runs like this:
as §1

The test system of series [3] is A549. As to the kind of experiment: Cytotoxicity against human A549 cells after 48 hrs. As to conditions: a549, 48 h.
Series [4] in a line: Inhibition of Influenza A virus (A/Bar-headed Goose/Qinghai/59/05(H5N1)) hemagglutininin-mediated viral entry into human A549 cells after 48 hrs postinfection by luminometric analysis. A digest of the protocol:
as §1

pIC50: −log10 of the molar value. Active and inactive are the calls of the source. The calls are words filed in the database; no cut-off is given here.

As a reminder, the pIC50 is the IC50 on a negative log10 scale, so that one unit is a factor of ten. A higher pIC50 goes with a low IC50. For `CO[C@@H]1[C@@H](O)[C@@H](O)[C@H](O[C@H]2[C@H](O[C@H]3CC[C@@]4(C)[C@H](C3)[C@@H](O)C[C@@H]3[C@@H]4CC[C@]4(C)[C@@H]5[C@H](C[C@@H]34)O[C@]3(CC[C@@H](C)CO3)[C@H]5C)O[C@H](CO)[C@@H](O[C@@H]3O[C@@H](C)[C@H](OC)[C@@H](O)[C@H]3O)[C@@H]2O)O[C@H]1C`, the inhibition entry in series [1] was “inactive”. Also, in series [2], the pIC50 is 4.62. Further, in series [3], the Activity result is recorded as “Non-toxic”.
In the case of `COC[C@H]1O[C@@H](O[C@H]2CC[C@@]3(C)[C@H](C2)[C@@H](O)C[C@@H]2[C@@H]3CC[C@]3(C)[C@@H]4[C@H](C[C@@H]23)O[C@]2(CC[C@@H](C)CO2)[C@H]4C)[C@H](O[C@@H]2O[C@@H](C)[C@H](O)[C@@H](O)[C@H]2O)[C@@H](O)[C@@H]1O[C@@H]1O[C@@H](C)[C@H](O)[C@@H](O)[C@H]1O`, the values for the pIC50 in series [4] and in series [2] were 4.92 and 5.05, respectively. The inhibition entry in series [1] was “inactive”. Moreover, in series [3], the Activity entry is given as “Non-toxic”.
As for `C[C@@H]1CC[C@@]2(OC1)O[C@H]1C[C@H]3[C@@H]4C[C@@H](O)[C@H]5C[C@@H](O[C@@H]6O[C@H](CO)[C@@H](O[C@@H]7O[C@@H](C)[C@H](O)[C@@H](O)[C@H]7O)[C@H](O)[C@H]6O[C@@H]6O[C@@H](C)[C@H](O)[C@@H](O)[C@H]6O)CC[C@]5(C)[C@H]4CC[C@]3(C)[C@H]1[C@@H]2C`, the figures for the pIC50 in series [4] and in series [2] were 4.74 and 4.96, respectively. Further, in series [1], the inhibition entry was “inactive”. Besides, the Activity result in series [3] was “Non-toxic”.
For `C[C@@H]1O[C@@H](O[C@H]2[C@H](O)[C@@H](O[C@@H]3O[C@@H](C)[C@H](O)[C@@H](O)[C@H]3O)C(O)O[C@@H]2CO)[C@H](O)[C@H](O)[C@H]1O` (some centres not stated) [CHACOTRIOSE], in that order: less than 4.30, less than 4.30, “inactive” and “Non-toxic”.
For `C[C@@H]1CC[C@@]2(OC1)O[C@H]1C[C@H]3[C@@H]4C[C@H](O)[C@H]5C[C@@H](O[C@@H]6O[C@H](CO)[C@@H](O[C@@H]7OC[C@H](O)[C@H](O)[C@H]7O)[C@H](O)[C@H]6O[C@@H]6OC[C@H](O)[C@H](O)[C@H]6O)CC[C@]5(C)[C@H]4CC[C@]3(C)[C@H]1[C@@H]2C`, in that order: less than 4.30, less than 4.30, “inactive” and “Non-toxic”.
Regarding `CCS[C@@H]1O[C@H](CO)[C@@H](O[C@@H]2O[C@@H](C)[C@H](O)[C@@H](O)[C@H]2O)[C@H](O)[C@H]1O[C@@H]1O[C@@H](C)[C@H](O)[C@@H](O)[C@H]1O`, the pIC50 in series [4] and in series [2] was less than 4.30 in each case. The inhibition entry in series [1] is “inactive”. In addition, in series [3], the Activity entry is given as “Non-toxic”.
In the case of `COC(=O)[C@]12CC[C@@H](C)[C@H](C)[C@H]1C1=CC[C@@H]3[C@@]4(C)CC[C@H](O[C@@H]5O[C@H](CO)[C@@H](O[C@@H]6O[C@@H](C)[C@H](O)[C@@H](O)[C@H]6O)[C@H](O)[C@H]5O[C@@H]5O[C@@H](C)[C@H](O)[C@@H](O)[C@H]5O)C(C)(C)[C@@H]4CC[C@@]3(C)[C@]1(C)CC2`, the negative-log IC50 (pIC50) in series [4] was 5.22; in series [2], 5.07. The inhibition entry in series [1] was “inactive”. For the same molecule, the Activity result in series [3] is “Non-toxic”.
For `CC(=O)O[C@H]1C[C@@H]2[C@H](CC[C@]3(C)[C@@H]4[C@H](C[C@@H]23)O[C@]2(CC[C@@H](C)CO2)[C@H]4C)[C@@]2(C)CC[C@H](O[C@@H]3O[C@H](CO)[C@@H](O[C@@H]4O[C@@H](C)[C@H](O)[C@@H](O)[C@H]4O)[C@H](O)[C@H]3O[C@@H]3O[C@@H](C)[C@H](O)[C@@H](O)[C@H]3O)C[C@H]12`, in that order: 5.12, 5.03, “inactive” and “Non-toxic”.
On the same counts, the results for `CO[C@@H]1[C@@H](O)[C@H](C)O[C@@H](O[C@H]2[C@H](O[C@H]3CC[C@@]4(C)[C@H](C3)[C@@H](O)C[C@@H]3[C@@H]4CC[C@]4(C)[C@@H]5[C@H](C[C@@H]34)O[C@]3(CC[C@@H](C)CO3)[C@H]5C)O[C@H](CO)[C@@H](O[C@@H]3O[C@@H](C)[C@H](O)[C@@H](OC)[C@H]3O)[C@@H]2O)[C@@H]1O` are 4.55, 4.80, “inactive” and “Non-toxic”.
For the molecule `C[C@@H]1CC[C@@]2(OC1)O[C@H]1C[C@H]3[C@@H]4CC(=O)[C@H]5C[C@@H](O[C@@H]6O[C@H](CO)[C@@H](O[C@@H]7O[C@@H](C)[C@H](O)[C@@H](O)[C@H]7O)[C@H](O)[C@H]6O[C@@H]6O[C@@H](C)[C@H](O)[C@@H](O)[C@H]6O)CC[C@]5(C)[C@H]4CC[C@]3(C)[C@H]1[C@@H]2C`, the pIC50 in series [4] was 4.70; in series [2], 4.92. In addition, in series [1], the inhibition entry was “inactive”. In addition, the Activity result in series [3] is on record as “Non-toxic”.
For `CO[C@H]1[C@H](O[C@H]2[C@H](O[C@H]3CC[C@@]4(C)[C@H](C3)[C@@H](O)C[C@@H]3[C@@H]4CC[C@]4(C)[C@@H]5[C@H](C[C@@H]34)O[C@]3(CC[C@@H](C)CO3)[C@H]5C)O[C@H](CO)[C@@H](O[C@@H]3O[C@@H](C)[C@H](O)[C@@H](O)[C@H]3OC)[C@@H]2O)O[C@@H](C)[C@H](O)[C@H]1O`, in that order: 4.51, 4.82, “inactive” and “Non-toxic”.
On the same counts, the results for `C[C@@H]1CC[C@@]2(OC1)O[C@H]1C[C@H]3[C@@H]4C[C@H](O)[C@H]5C[C@@H](O[C@@H]6O[C@H](CO)[C@@H](O[C@@H]7O[C@@H](C)[C@H](O)[C@@H](O)[C@H]7O)[C@H](O)[C@H]6O[C@@H]6O[C@@H](C)[C@H](O)[C@@H](O)[C@H]6O)CC[C@]5(C)[C@H]4CC[C@]3(C)[C@H]1[C@@H]2C` are 5.14, 5.11, “inactive” and “Non-toxic”.
For `CO[C@@H]1[C@@H](O[C@@H]2O[C@@H](C)[C@H](O)[C@@H](O)[C@H]2O)[C@H](O[C@H]2CC[C@@]3(C)[C@H](C2)[C@@H](O)C[C@@H]2[C@@H]3CC[C@]3(C)[C@@H]4[C@H](C[C@@H]23)O[C@]2(CC[C@@H](C)CO2)[C@H]4C)O[C@H](CO)[C@H]1O[C@@H]1O[C@@H](C)[C@H](O)[C@@H](O)[C@H]1O`, in that order: 4.60, 4.89, “inactive” and “Non-toxic”.
Turning to `C[C@@H]1CC[C@@]2(OC1)O[C@H]1C[C@H]3[C@@H]4C[C@H](O[C@@H]5O[C@@H](C)[C@H](O)[C@@H](O)[C@H]5O)[C@H]5C[C@@H](O[C@@H]6O[C@H](CO)[C@@H](O[C@@H]7O[C@@H](C)[C@H](O)[C@@H](O)[C@H]7O)[C@H](O)[C@H]6O[C@@H]6O[C@@H](C)[C@H](O)[C@@H](O)[C@H]6O)CC[C@]5(C)[C@H]4CC[C@]3(C)[C@H]1[C@@H]2C`, the pIC50 in series [4] and in series [2] was less than 4.30 in each case. In addition, in series [1], the inhibition entry is “inactive”. Also, the Activity entry in series [3] is listed as “Non-toxic”.
`C[C@@H]1CC[C@@]2(OC1)O[C@H]1C[C@H]3[C@@H]4C[C@H](O)[C@H]5C[C@@H](O)CC[C@]5(C)[C@H]4CC[C@]3(C)[C@H]1[C@@H]2C` [CHLOROGENIN]: the pIC50 in series [4] and in series [2] was less than 4.30 in each case.

(Values after ChEMBL document CHEMBL2046336, “Structure-activity relationships of saponin derivatives: a series of entry inhibitors for highly pathogenic H5N1 influenza virus” (Eur J Med Chem, 2012).)
